Reference: ChEMBL document CHEMBL3352815, “Indolinone based LRRK2 kinase inhibitors with a key hydrogen bond” (Bioorg Med Chem Lett, 2014)
pIC50: −log10 of the molar value.

Legend:
[1] = target: T1, Leucine-rich repeat serine/threonine-protein kinase 2 (Homo sapiens, UniProt Q5S007); assay: Inhibition of recombinant LRRK2 (unknown origin) using gamma-32P-ATP assessed as LRRKtide substrate phosphorylation level at 10 uM by autoradiography; parameters: scale not given: the % may be the effect or the level left
Outline: (§1)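 In vitro LRRK2 kinase activity assay with a peptide substrate. Compound was tested at two concentrations, 10 and 1. Read-out is residual LRRK2 kinase activity, given as percent relative to control.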

[2] = target: T1, Leucine-rich repeat serine/threonine-protein kinase 2; assay: Inhibition of recombinant LRRK2 (unknown origin) using gamma-32P-ATP assessed as LRRKtide substrate phosphorylation level at 1 uM by autoradiography; parameters: scale not given: the % may be the effect or the level left; outline: as §1
[3] = target: T1, Leucine-rich repeat serine/threonine-protein kinase 2; assay: Inhibition of recombinant LRRK2 (unknown origin) using gamma-32P-ATP assessed as LRRKtide substrate phosphorylation level by autoradiography
Danio rerio [4] = species on record: Danio rerio; assay: Toxicity in zebrafish embryo assessed as crooked tails at 5 to 10 uM after 24 hrs; type: organism-based; conditions: in vivo
[5] = Toxicity in zebrafish embryo assessed as lethality at 20 to 30 uM after 24 hrs; type: organism-based, Danio rerio; conditions: in vivo, read-out: Activity
Outline: (§2)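 Zebrafish embryos kept in E3 medium at 28 °C; compound added at 24 hpf, with 1% DMSO embryos as control. Concentrations from 1 to 100 µM. Lethality recorded over time through 120 hpf, with phenotype also compared at 96 hpf.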

[6] = target: Glycogen synthase kinase-3 beta (Homo sapiens) (UniProt P49841); assay: Inhibition of human recombinant GSK3beta using CFFKNIVTPRTPPPSQGK-amide substrate after 90 mins incubation by LANCE method
[7] = target: Interleukin-1 receptor-associated kinase 4 (Homo sapiens) (UniProt Q9NWZ3); assay: Inhibition of human recombinant IRAK4 expressed insect cells using Ulight-FLGFTYVAP substrate assessed as remaining enzyme activity at 1 uM after 90 mins relative to control
[8] = target: Insulin receptor (Homo sapiens) (UniProt P06213); assay: Inhibition of human recombinant InsR using Ulight-Poly GAT[EAY(1:1:1)]n substrate assessed as remaining enzyme activity at 1 uM after 10 mins relative to control
[9] = target: Vascular endothelial growth factor receptor 2 (Homo sapiens) (UniProt P35968); assay: Inhibition of human recombinant KDR kinase expressed Sf9 cells using Ulight-CAGAGAIETDKEYYTVKD substrate assessed as remaining enzyme activity at 1 uM after 60 mins relative to control
[10] = target: Tyrosine-protein kinase Lck (Homo sapiens) (UniProt P06239); assay: Inhibition of human recombinant Lck kinase expressed insect cells using Ulight-Poly GAT[EAY(1:1:1)]n substrate assessed as remaining enzyme activity at 1 uM after 30 mins relative to control
[11] = target: MAP kinase-activated protein kinase 2 (Homo sapiens) (UniProt P49137); assay: Inhibition of human recombinant MAPKAPK2 expressed Escherichia coli using CREBtide (CKRREILSRRPSYRK) substrate assessed as remaining enzyme activity at 1 uM after 15 mins relative to control
[12] = target: MAP kinase-interacting serine/threonine-protein kinase 2 (Homo sapiens) (UniProt Q9HBH9); assay: Inhibition of human recombinant MNK2 expressed Sf21 cells using CREBtide (CKRREILSRRPSYRK) substrate assessed as remaining enzyme activity at 1 uM after 90 mins relative to control
[13] = target: Serine/threonine-protein kinase 26 (Homo sapiens) (UniProt Q9P289); assay: Inhibition of human recombinant MST4 kinase using Ulight TM- PKC substrate assessed as remaining enzyme activity at 1 uM after 30 mins relative to control
[14] = target: Serine/threonine-protein kinase Nek2 (Homo sapiens) (UniProt P51955); assay: Inhibition of human recombinant NEK2 expressed insect cells using Ulight-FLGFTYVAP substrate assessed as remaining enzyme activity at 1 uM after 60 mins relative to control
[15] = target: 3-phosphoinositide-dependent protein kinase 1 (Homo sapiens) (UniProt O15530); assay: Inhibition of human recombinant PDK1 expressed insect cells using Ulight-FLGFTYVAP substrate assessed as remaining enzyme activity at 1 uM after 90 mins relative to control
[16] = target: Serine/threonine-protein kinase PLK1 (Homo sapiens) (UniProt P53350); assay: Inhibition of human recombinant PLK1 using Ulight-FLGFTYVAP substrate assessed as remaining enzyme activity at 1 uM after 60 mins relative to control
[17] = target: Rho-associated protein kinase 1 (Homo sapiens) (UniProt Q13464); assay: Inhibition of human recombinant ROCK1 using Ulight-RRRSLLE substrate assessed as remaining enzyme activity at 1 uM after 30 mins relative to control
[18] = target: Serine/threonine-protein kinase Sgk1 (Homo sapiens) (UniProt O00141); assay: Inhibition of human recombinant SGK1 using Ulight-RRRSLLE substrate assessed as remaining enzyme activity at 1 uM after 30 mins relative to control
[19] = target: Proto-oncogene tyrosine-protein kinase Src (Homo sapiens) (UniProt P12931); assay: Inhibition of human recombinant Src kinase expressed insect cells using Ulight-Poly GAT[EAY(1:1:1)]n substrate assessed as remaining enzyme activity at 1 uM after 10 mins relative to control
[20] = target: Serine/threonine-protein kinase TAO2 (Homo sapiens) (UniProt Q9UL54); assay: Inhibition of human recombinant TAOK2 (TAO1) using Ulight-FLGFTYVAP substrate assessed as remaining enzyme activity at 1 uM after 60 mins relative to control
[21] = target: High affinity nerve growth factor receptor (Homo sapiens) (UniProt P04629); assay: Inhibition of human recombinant TRKA expressed insect cells using Ulight-Poly GAT[EAY(1:1:1)]n substrate assessed as remaining enzyme activity at 1 uM after 10 mins relative to control
[22] = Toxicity in zebrafish embryo assessed as lethality at 30 uM after 120 hrs; type: organism-based, Danio rerio; conditions: in vivo, read-out: Activity; outline: as §2
Danio rerio [23] = species on record: Danio rerio; assay: Toxicity in zebrafish embryo at below 10 uM after 24 hrs; type: organism-based; conditions: in vivo
Outline: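 Zebrafish embryos collected and kept in E3 medium at 28 °C. Compound added at 24 hpf, and phenotypes (growth, tail morphology) were compared at 96 hpf against control embryos in 1% DMSO. Lethality was followed over time up to 120 hpf across a concentration series.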

[24] = target: Tyrosine-protein kinase ABL1 (Homo sapiens) (UniProt P00519); assay: Inhibition of human recombinant Abl kinase expressed insect cells using Ulight-TK peptide substrate assessed as remaining enzyme activity at 1 uM after 60 mins relative to control
[25] = target: RAC-alpha serine/threonine-protein kinase (Homo sapiens) (UniProt P31749); assay: Inhibition of human recombinant Akt1/PKBalpha expressed insect cells using CKRREILSRRPSYRK substrate assessed as remaining enzyme activity at 1 uM after 60 mins relative to control
[26] = target: Cyclin-dependent kinase 1/cyclin B1 (Homo sapiens) (UniProt P06493+P14635); assay: Inhibition of human recombinant CDC2/CDK1 (cycB) expressed insect cells using Ulight-CFFKNIVTPRTPPPSQGK-amide substrate assessed as remaining enzyme activity at 1 uM after 15 mins relative to control
[27] = target: Cyclin-dependent kinase 2 (Homo sapiens) (UniProt P24941); assay: Inhibition of human recombinant CDK2 using Ulight-CFFKNIVTPRTPPPSQGK-amide substrate assessed as remaining enzyme activity at 1 uM after 30 mins relative to control
[28] = target: Serine/threonine-protein kinase Chk1 (Homo sapiens) (UniProt O14757); assay: Inhibition of human recombinant CHK1 expressed insect cells using CREBtide (CKRREILSRRPSYRK) substrate assessed as remaining enzyme activity at 1 uM after 30 mins relative to control
[29] = target: Serine/threonine-protein kinase Chk2 (Homo sapiens) (UniProt O96017); assay: Inhibition of human recombinant CHK2 expressed insect cells using CREBtide (CKRREILSRRPSYRK) substrate assessed as remaining enzyme activity at 1 uM after 15 mins relative to control
[30] = target: Hepatocyte growth factor receptor (Homo sapiens) (UniProt P08581); assay: Inhibition of human recombinant c-Met kinase expressed insect cells using Ulight-CAGAGAIETDKEYYTVKD substrate assessed as remaining enzyme activity at 1 uM after 60 mins relative to control
[31] = target: Ephrin type-A receptor 3 (Homo sapiens) (UniProt P29320); assay: Inhibition of human recombinant EphA3 kinase using Ulight-TK peptide substrate assessed as remaining enzyme activity at 1 uM after 60 mins relative to control

T1 sequence (Q5S007 whole entry): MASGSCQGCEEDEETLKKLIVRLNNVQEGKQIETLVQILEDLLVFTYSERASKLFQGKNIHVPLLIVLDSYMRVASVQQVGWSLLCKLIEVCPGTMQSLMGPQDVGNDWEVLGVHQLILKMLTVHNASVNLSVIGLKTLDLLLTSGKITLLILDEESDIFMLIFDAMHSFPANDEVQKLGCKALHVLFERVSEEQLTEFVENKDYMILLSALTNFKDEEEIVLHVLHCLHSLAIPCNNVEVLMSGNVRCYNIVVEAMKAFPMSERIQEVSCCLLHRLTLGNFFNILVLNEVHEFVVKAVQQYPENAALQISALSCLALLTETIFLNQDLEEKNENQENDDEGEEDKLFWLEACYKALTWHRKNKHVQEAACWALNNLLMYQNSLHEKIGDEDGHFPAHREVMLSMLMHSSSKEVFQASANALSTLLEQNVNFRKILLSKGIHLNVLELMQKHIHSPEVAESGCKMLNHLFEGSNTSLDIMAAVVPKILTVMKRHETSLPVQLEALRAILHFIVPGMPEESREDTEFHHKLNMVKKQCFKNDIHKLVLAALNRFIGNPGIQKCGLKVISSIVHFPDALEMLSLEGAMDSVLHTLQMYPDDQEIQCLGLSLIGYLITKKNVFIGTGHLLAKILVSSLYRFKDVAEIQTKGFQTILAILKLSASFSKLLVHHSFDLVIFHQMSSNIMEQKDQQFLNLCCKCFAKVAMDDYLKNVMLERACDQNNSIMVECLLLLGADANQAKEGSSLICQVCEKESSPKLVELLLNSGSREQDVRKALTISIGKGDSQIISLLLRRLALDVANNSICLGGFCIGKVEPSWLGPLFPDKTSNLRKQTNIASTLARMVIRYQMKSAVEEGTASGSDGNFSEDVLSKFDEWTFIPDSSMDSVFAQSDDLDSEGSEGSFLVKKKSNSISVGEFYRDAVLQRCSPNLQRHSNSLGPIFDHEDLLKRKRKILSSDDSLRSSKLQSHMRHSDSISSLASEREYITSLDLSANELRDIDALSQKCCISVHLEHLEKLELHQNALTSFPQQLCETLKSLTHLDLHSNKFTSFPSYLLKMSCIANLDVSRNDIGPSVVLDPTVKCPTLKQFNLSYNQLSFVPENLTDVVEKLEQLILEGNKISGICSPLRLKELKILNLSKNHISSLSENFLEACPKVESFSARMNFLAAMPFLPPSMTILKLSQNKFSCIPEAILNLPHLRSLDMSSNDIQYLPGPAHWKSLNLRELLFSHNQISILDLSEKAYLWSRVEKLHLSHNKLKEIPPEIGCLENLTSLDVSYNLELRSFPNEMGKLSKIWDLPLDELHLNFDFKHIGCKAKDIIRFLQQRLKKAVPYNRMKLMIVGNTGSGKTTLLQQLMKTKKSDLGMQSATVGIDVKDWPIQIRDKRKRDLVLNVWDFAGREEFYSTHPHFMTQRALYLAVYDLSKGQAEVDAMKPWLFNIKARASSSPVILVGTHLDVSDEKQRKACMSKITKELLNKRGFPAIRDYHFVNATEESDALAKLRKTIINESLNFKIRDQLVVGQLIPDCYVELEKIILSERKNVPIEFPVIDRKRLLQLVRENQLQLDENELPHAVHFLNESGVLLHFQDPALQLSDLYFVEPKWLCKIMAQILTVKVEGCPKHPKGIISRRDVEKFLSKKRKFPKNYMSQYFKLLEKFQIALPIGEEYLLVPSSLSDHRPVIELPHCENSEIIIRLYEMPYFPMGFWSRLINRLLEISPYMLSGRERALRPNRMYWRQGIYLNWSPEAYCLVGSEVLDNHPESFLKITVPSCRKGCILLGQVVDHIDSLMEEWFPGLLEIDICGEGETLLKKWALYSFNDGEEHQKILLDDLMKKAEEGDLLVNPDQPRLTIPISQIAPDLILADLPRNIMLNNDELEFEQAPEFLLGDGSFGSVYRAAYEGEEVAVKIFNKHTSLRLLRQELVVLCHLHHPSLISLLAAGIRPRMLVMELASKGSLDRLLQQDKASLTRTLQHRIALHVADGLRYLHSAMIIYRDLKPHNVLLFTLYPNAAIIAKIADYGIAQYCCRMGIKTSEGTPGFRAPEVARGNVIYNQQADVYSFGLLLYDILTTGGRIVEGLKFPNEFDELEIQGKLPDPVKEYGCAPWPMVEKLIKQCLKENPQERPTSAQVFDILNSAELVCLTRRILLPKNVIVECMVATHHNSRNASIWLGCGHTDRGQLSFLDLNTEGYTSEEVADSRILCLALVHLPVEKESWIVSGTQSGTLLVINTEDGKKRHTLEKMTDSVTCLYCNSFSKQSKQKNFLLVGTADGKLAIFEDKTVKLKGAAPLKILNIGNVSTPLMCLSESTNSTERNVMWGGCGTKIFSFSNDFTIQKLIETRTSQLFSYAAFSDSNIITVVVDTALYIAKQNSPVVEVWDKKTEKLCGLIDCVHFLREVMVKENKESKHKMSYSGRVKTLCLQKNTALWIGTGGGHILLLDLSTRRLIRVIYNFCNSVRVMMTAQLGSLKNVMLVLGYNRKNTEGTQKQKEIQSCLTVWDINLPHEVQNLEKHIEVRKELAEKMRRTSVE
3-phosphoinositide-dependent protein kinase 1 (Homo sapiens), sequence (O15530 whole entry): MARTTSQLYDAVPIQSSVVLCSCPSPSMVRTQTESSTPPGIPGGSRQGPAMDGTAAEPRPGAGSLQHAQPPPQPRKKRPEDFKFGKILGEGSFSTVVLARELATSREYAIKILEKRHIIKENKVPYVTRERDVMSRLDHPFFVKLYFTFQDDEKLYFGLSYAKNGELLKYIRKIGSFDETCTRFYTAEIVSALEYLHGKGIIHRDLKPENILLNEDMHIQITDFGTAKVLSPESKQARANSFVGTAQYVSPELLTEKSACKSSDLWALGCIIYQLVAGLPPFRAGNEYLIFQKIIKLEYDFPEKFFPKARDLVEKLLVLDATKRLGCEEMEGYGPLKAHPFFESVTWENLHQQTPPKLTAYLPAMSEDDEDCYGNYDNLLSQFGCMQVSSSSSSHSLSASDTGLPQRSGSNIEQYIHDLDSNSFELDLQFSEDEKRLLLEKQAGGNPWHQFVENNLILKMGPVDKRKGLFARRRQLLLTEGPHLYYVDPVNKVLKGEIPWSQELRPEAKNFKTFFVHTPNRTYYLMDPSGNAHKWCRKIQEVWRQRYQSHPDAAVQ
Vascular endothelial growth factor receptor 2 (Homo sapiens), sequence (P35968 whole entry): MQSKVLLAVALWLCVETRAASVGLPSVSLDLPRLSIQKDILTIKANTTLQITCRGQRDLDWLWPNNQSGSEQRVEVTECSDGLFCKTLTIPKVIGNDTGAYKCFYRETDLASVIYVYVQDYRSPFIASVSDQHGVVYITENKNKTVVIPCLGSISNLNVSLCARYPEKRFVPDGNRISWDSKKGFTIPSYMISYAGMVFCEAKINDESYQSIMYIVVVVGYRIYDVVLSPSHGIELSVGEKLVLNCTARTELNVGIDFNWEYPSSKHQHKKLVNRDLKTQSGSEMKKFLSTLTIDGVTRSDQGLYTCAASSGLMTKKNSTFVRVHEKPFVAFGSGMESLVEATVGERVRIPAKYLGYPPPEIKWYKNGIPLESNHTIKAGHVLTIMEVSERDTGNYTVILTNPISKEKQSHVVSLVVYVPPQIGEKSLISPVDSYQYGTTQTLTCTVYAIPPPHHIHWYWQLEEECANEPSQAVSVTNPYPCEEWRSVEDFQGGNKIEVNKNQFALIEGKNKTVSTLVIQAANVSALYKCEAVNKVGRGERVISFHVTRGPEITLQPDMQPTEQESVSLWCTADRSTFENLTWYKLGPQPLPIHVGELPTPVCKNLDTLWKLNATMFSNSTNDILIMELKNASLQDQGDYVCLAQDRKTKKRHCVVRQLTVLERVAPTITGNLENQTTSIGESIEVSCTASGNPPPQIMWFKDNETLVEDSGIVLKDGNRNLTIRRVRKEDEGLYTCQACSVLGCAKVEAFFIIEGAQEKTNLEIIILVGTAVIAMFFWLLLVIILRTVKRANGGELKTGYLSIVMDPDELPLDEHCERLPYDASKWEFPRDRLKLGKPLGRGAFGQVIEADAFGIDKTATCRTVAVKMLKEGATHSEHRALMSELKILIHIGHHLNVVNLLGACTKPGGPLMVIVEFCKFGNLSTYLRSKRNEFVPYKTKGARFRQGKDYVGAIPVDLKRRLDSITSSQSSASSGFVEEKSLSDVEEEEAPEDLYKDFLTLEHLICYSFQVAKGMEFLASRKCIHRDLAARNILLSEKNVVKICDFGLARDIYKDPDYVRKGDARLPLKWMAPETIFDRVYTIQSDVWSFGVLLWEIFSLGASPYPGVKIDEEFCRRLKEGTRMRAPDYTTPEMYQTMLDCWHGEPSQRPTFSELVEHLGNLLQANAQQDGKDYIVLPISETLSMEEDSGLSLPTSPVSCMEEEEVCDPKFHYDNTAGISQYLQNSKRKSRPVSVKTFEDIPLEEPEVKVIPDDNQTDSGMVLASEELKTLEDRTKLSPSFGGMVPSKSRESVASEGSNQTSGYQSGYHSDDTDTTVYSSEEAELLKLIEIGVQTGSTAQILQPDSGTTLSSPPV
Serine/threonine-protein kinase Sgk1 (Homo sapiens), sequence (O00141 whole entry): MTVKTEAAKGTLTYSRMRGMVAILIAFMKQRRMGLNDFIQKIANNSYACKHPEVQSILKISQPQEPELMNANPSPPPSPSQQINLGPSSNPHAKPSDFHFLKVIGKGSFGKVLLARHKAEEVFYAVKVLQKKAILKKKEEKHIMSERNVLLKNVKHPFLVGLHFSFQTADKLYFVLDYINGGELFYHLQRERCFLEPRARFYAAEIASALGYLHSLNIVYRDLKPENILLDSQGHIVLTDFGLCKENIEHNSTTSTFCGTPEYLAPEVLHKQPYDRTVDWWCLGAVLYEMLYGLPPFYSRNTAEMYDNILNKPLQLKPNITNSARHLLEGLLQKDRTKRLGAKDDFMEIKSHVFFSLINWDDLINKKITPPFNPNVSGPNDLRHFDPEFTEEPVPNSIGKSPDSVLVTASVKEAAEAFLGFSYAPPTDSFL

CN(C)CCOc1ccc(/C=C2/C(=O)Nc3ccc(Cl)cc32)cc1
Activity [1]: 3%
Activity [2]: 22%
pIC50 [3]: 6.33

O=C1Nc2ccc(Cl)cc2/C1=C\c1ccc(O)c(Br)c1
Activity (Danio rerio [4]): Toxic
mortality at 24 h, up to 30 µM [5]: > 80%
inhibition [6]: 19%

COc1cc(OCCN(C)C)ccc1/C=C1/C(=O)Nc2ccc(Cl)cc21
Activity [1]: 29%
Activity [2]: 62%

COc1cc(/C=C2/C(=O)Nc3ccc(Cl)cc32)ccc1N1CCOCC1
Activity [1]: 33%
Activity [2]: 22%

CN[C@@H]1C[C@H]2O[C@@](C)([C@@H]1OC)n1c3ccccc3c3c4c(c5c6ccccc6n2c5c31)C(=O)NC4
Activity [1]: 2%
Activity [2]: 5%

O=C1Nc2ccc(Cl)cc2/C1=C/c1cc(Br)c(O)c(Br)c1
Activity [7]: 90%
Activity [8]: 104%
Activity [9]: 97%
Activity [10]: 102%
Activity [11]: 83%
Activity [12]: 89%
Activity [13]: 103%
Activity [14]: 99%
Activity [15]: 83%
Activity [16]: 80%
Activity [17]: 92%
Activity [18]: 100%
Activity [19]: 101%
Activity [20]: 85%
Activity [21]: 91%
mortality at 120 h, 30 µM [22]: 40%
Activity (Danio rerio [23]): Non-toxic
Activity [24]: 77%
Activity [25]: 87%
Activity [26]: 90%
Activity [27]: 95%
Activity [28]: 81%
Activity [29]: 87%
Activity [30]: 69%
Activity [31]: 101%

O=C1Nc2ccc(Cl)cc2/C1=C\c1ccccc1
Activity [1]: 16%
Activity [2]: 27%
pIC50 [3]: 5.00

COc1ccc2c(c1)/C(=C\c1cc(Br)c(O)c(Br)c1)C(=O)N2
pIC50 [3]: 7.51

COc1cc(/C=C2/C(=O)Nc3ccc(Cl)cc32)ccc1OCCN(C)C
Activity [1]: 24%
Activity [2]: 26%

O=C1Nc2ccc(Cl)cc2/C1=C\c1ccc(OCCN2CCOCC2)cc1
Activity [1]: 15%
Activity [2]: 37%
pIC50 [3]: 6.69

COc1cc(/C=C2/C(=O)Nc3ccc(Cl)cc32)ccc1OCCN1CCOCC1
Activity [1]: 9%
Activity [2]: 8%
pIC50 [3]: 6.79

COc1cc(C(=O)N2CCC(N3CCN(C)CC3)CC2)ccc1Nc1ncc2c(n1)N(C)c1ccccc1C(=O)N2C
Activity [1]: 5%
Activity [2]: 13%

O=C1Nc2ccc(Cl)cc2/C1=C\c1ccc(O)cc1
Activity [1]: 8%
Activity [2]: 12%
pIC50 [3]: 4.92

COc1c(C)cc(/C=C2/C(=O)Nc3ccc(Cl)cc32)cc1C
pIC50 [3]: 5.82
